Measurements taken from ChEMBL document CHEMBL1926577, “Novel 1,3,4-heterodiazole analogues: synthesis and in-vitro antitumor activity” (2012).

Key:
Type in all cases: functional
M14 = test: Growth inhibition of human M14 cells at 10 uM after 48 hrs by coulter counter method; settings: M14, 48 h, read-out: GI
Procedure, shortened: (§1)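 NCI 60-cell-line panel, single dose. Compound dissolved first in DMSO, then diluted in phosphate-buffered saline so that every final dilution held under 1% DMSO. Duplicate wells received cells at 6 × 10⁴ cells/ml. Controls held PBS/DMSO at the same dilution. Plates were incubated 48 h at 37 °C under 5% CO₂. Cells were then diluted 10-fold in saline and counted on a Coulter counter, with counts corrected for the dilution. Results are given as percent growth inhibition.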

NCI-H522 = test: Growth inhibition of human NCI-H522 cells at 10 uM after 48 hrs by coulter counter method; settings: NCI-H522, 48 h, read-out: GI; procedure, shortened: as §1
NCI-H322M = test: Growth inhibition of human NCI-H322M cells at 10 uM after 48 hrs by coulter counter method; settings: read-out: GI; procedure, shortened: as §1
HCT-116 = test: Growth inhibition of human HCT116 cells at 10 uM after 48 hrs by coulter counter method; settings: HCT-116, 48 h, read-out: GI; procedure, shortened: as §1
UO-31 = test: Growth inhibition of human UO31 cells at 10 uM after 48 hrs by coulter counter method; settings: UO-31, 48 h, read-out: GI; procedure, shortened: as §1
KM12 = test: Growth inhibition of human KM12 cells at 10 uM after 48 hrs by coulter counter method; settings: KM12, 48 h, read-out: GI; procedure, shortened: as §1
MDA-MB-435 = test: Growth inhibition of human MDA-MB-435 cells at 10 uM after 48 hrs by coulter counter method; settings: MDA-MB-435, 48 h, read-out: GI; procedure, shortened: as §1
786-0 = test: Growth inhibition of human 786-0 cells at 10 uM after 48 hrs by coulter counter method; settings: 786-0, 48 h, read-out: GI; procedure, shortened: as §1
SK-MEL-5 = test: Growth inhibition of human SK-MEL-5 cells at 10 uM after 48 hrs by coulter counter method; settings: SK-MEL-5, 48 h, read-out: GI; procedure, shortened: as §1
SN12C = test: Growth inhibition of human SN12C cells at 10 uM after 48 hrs by coulter counter method; settings: read-out: GI; procedure, shortened: as §1
SF-295 = test: Growth inhibition of human SF295 cells at 10 uM after 48 hrs by coulter counter method; settings: SF-295, 48 h, read-out: GI; procedure, shortened: as §1
SNB-19 = test: Growth inhibition of human SNB19 cells at 10 uM after 48 hrs by coulter counter method; settings: SNB-19, 48 h, read-out: GI; procedure, shortened: as §1
SR = test: Growth inhibition of human SR cells at 10 uM after 48 hrs by coulter counter method; settings: read-out: GI; procedure, shortened: as §1
NCI-H226 = test: Growth inhibition of human NCI-H226 cells at 10 uM after 48 hrs by coulter counter method; settings: NCI-H226, 48 h, read-out: GI; procedure, shortened: as §1
MCF7 = test: Growth inhibition of human MCF7 cells at 10 uM after 48 hrs by coulter counter method; settings: MCF7, 48 h, read-out: GI; procedure, shortened: as §1
BT-549 = test: Growth inhibition of human BT549 cells at 10 uM after 48 hrs by coulter counter method; settings: BT-549, 48 h, read-out: GI; procedure, shortened: as §1
CCRF-CEM = test: Growth inhibition of human CCRF-CEM cells at 10 uM after 48 hrs by coulter counter method; settings: read-out: GI; procedure, shortened: as §1
K562 = test: Growth inhibition of human K562 cells at 10 uM after 48 hrs by coulter counter method; settings: K562, 48 h, read-out: GI; procedure, shortened: as §1
UACC-62 = test: Growth inhibition of human UACC62 cells at 10 uM after 48 hrs by coulter counter method; settings: UACC-62, 48 h, read-out: GI; procedure, shortened: as §1
EKVX = test: Growth inhibition of human EKVX cells at 10 uM after 48 hrs by coulter counter method; settings: read-out: GI; procedure, shortened: as §1
SNB-75 = test: Growth inhibition of human SNB75 cells at 10 uM after 48 hrs by coulter counter method; settings: SNB-75, 48 h, read-out: GI; procedure, shortened: as §1
MOLT-4 = test: Growth inhibition of human MOLT4 cells at 10 uM after 48 hrs by coulter counter method; settings: MOLT-4, 48 h, read-out: GI; procedure, shortened: as §1
SF-268 = test: Growth inhibition of human SF268 cells at 10 uM after 48 hrs by coulter counter method; settings: SF-268, 48 h, read-out: GI; procedure, shortened: as §1
RPMI-8226 = test: Growth inhibition of human RPMI8226 cells at 10 uM after 48 hrs by coulter counter method; settings: RPMI-8226, 48 h, read-out: GI; procedure, shortened: as §1
LOX IMVI = test: Growth inhibition of human LOXIMVI cells at 10 uM after 48 hrs by coulter counter method; settings: read-out: GI; procedure, shortened: as §1
CAKI-1 = test: Growth inhibition of human Caki1 cells at 10 uM after 48 hrs by coulter counter method; settings: CAKI-1, 48 h, read-out: GI; procedure, shortened: as §1
A549 = test: Growth inhibition of human A549 cells at 10 uM after 48 hrs by coulter counter method; settings: A549, 48 h, read-out: GI; procedure, shortened: as §1
U-251 = test: Growth inhibition of human U251 cells at 10 uM after 48 hrs by coulter counter method; settings: U-251, 48 h, read-out: GI; procedure, shortened: as §1
NCI/ADR-RES = test: Growth inhibition of human NCI/ADR-RES cells at 10 uM after 48 hrs by coulter counter method; settings: read-out: GI; procedure, shortened: as §1
SK-MEL-28 = test: Growth inhibition of human SK-MEL-28 cells at 10 uM after 48 hrs by coulter counter method; settings: SK-MEL-28, 48 h, read-out: GI; procedure, shortened: as §1
T47D = test: Growth inhibition of human T47D cells at 10 uM after 48 hrs by coulter counter method; settings: read-out: GI; procedure, shortened: as §1
TK-10 = test: Growth inhibition of human TK10 cells at 10 uM after 48 hrs by coulter counter method; settings: TK-10, 48 h, read-out: GI; procedure, shortened: as §1
A498 = test: Growth inhibition of human A498 cells at 10 uM after 48 hrs by coulter counter method; settings: A498, 48 h, read-out: GI; procedure, shortened: as §1
HCT-15 = test: Growth inhibition of human HCT15 cells at 10 uM after 48 hrs by coulter counter method; settings: HCT-15, 48 h, read-out: GI; procedure, shortened: as §1
IGROV-1 = test: Growth inhibition of human IGROV1 cells at 10 uM after 48 hrs by coulter counter method; settings: IGROV-1, 48 h, read-out: GI; procedure, shortened: as §1
NCI-H23 = test: Growth inhibition of human NCI-H23 cells at 10 uM after 48 hrs by coulter counter method; settings: NCI-H23, 48 h, read-out: GI; procedure, shortened: as §1
Malme-3M = test: Growth inhibition of human MALME-3M cells at 10 uM after 48 hrs by coulter counter method; settings: read-out: GI; procedure, shortened: as §1
HT-29 = test: Growth inhibition of human HT-29 cells at 10 uM after 48 hrs by coulter counter method; settings: HT-29, 48 h, read-out: GI; procedure, shortened: as §1
HL-60(TB) = test: Growth inhibition of human HL-60(TB) cells at 10 uM after 48 hrs by coulter counter method; settings: HL-60, 48 h, read-out: GI
Procedure, shortened: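 Single-dose screen on the NCI 60-line panel (leukemia subpanel). Compound is dissolved in DMSO and diluted in PBS, with final DMSO below 1%. Duplicate wells hold 6 × 10⁴ cells/ml at 37 °C, 5% CO₂, for 48 h. Cells are counted by Coulter counter after 10-fold saline dilution. Read-out is percent growth versus PBS/DMSO controls, expressed as % growth inhibition.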

UACC-257 = test: Growth inhibition of human UACC257 cells at 10 uM after 48 hrs by coulter counter method; settings: UACC-257, 48 h, read-out: GI; procedure, shortened: as §1
OVCAR-8 = test: Growth inhibition of human OVCAR8 cells at 10 uM after 48 hrs by coulter counter method; settings: OVCAR-8, 48 h, read-out: GI; procedure, shortened: as §1
ACHN = test: Growth inhibition of human ACHN cells at 10 uM after 48 hrs by coulter counter method; settings: read-out: GI; procedure, shortened: as §1
SK-MEL-2 = test: Growth inhibition of human SK-MEL-2 cells at 10 uM after 48 hrs by coulter counter method; settings: SK-MEL-2, 48 h, read-out: GI; procedure, shortened: as §1
PC-3 = test: Growth inhibition of human PC3 cells at 10 uM after 48 hrs by coulter counter method; settings: PC-3, 48 h, read-out: GI; procedure, shortened: as §1
MDA-MB-468 = test: Growth inhibition of human MDA-MB-468 cells at 10 uM after 48 hrs by coulter counter method; settings: MDA-MB-468, 48 h, read-out: GI; procedure, shortened: as §1

SMILES: NC1=CC(N)=NC2SC(c3ccccc3)=NN12 (stereo not given)
- inhibition of growth at 10 µM (M14): < 10%
- inhibition of growth at 10 µM (NCI-H522): < 10%
- inhibition of growth at 10 µM (NCI-H322M): < 10%
- inhibition of growth at 10 µM (HCT-116): < 10%
- inhibition of growth at 10 µM (UO-31): 36.6%
- inhibition of growth at 10 µM (KM12): < 10%
- inhibition of growth at 10 µM (MDA-MB-435): < 10%
- inhibition of growth at 10 µM (786-0): < 10%
- inhibition of growth at 10 µM (SK-MEL-5): < 10%
- inhibition of growth at 10 µM (SN12C): < 10%
- inhibition of growth at 10 µM (SF-295): < 10%
- inhibition of growth at 10 µM (SNB-19): < 10%
- inhibition of growth at 10 µM (SR): < 10%
- inhibition of growth at 10 µM (NCI-H226): < 10%
- inhibition of growth at 10 µM (MCF7): < 10%
- inhibition of growth at 10 µM (BT-549): < 10%
- inhibition of growth at 10 µM (CCRF-CEM): < 10%
- inhibition of growth at 10 µM (K562): < 10%
- inhibition of growth at 10 µM (UACC-62): < 10%
- inhibition of growth at 10 µM (EKVX): < 10%
- inhibition of growth at 10 µM (SNB-75): 11.6%
- inhibition of growth at 10 µM (MOLT-4): < 10%
- inhibition of growth at 10 µM (SF-268): < 10%
- inhibition of growth at 10 µM (RPMI-8226): < 10%
- inhibition of growth at 10 µM (LOX IMVI): < 10%
- inhibition of growth at 10 µM (CAKI-1): 10.7%
- inhibition of growth at 10 µM (A549): < 10%
- inhibition of growth at 10 µM (U-251): < 10%
- inhibition of growth at 10 µM (NCI/ADR-RES): < 10%
- inhibition of growth at 10 µM (SK-MEL-28): < 10%
- inhibition of growth at 10 µM (T47D): < 10%
- inhibition of growth at 10 µM (TK-10): < 10%
- inhibition of growth at 10 µM (A498): < 10%
- inhibition of growth at 10 µM (HCT-15): < 10%
- inhibition of growth at 10 µM (IGROV-1): 15.8%
- inhibition of growth at 10 µM (NCI-H23): < 10%
- inhibition of growth at 10 µM (Malme-3M): < 10%
- inhibition of growth at 10 µM (HT-29): < 10%
- inhibition of growth at 10 µM (HL-60(TB)): < 10%
- inhibition of growth at 10 µM (UACC-257): 16.4%
- inhibition of growth at 10 µM (OVCAR-8): < 10%
- inhibition of growth at 10 µM (ACHN): < 10%
- inhibition of growth at 10 µM (SK-MEL-2): < 10%
- inhibition of growth at 10 µM (PC-3): < 10%
- inhibition of growth at 10 µM (MDA-MB-468): < 10%
